Assay results from ChEMBL document CHEMBL1128602, “Potent in vitro and in vivo inhibitors of platelet aggregation based upon the Arg-Gly-Asp sequence of fibrinogen. (Aminobenzamidino)succinyl (ABAS) series of orally active fibrinogen receptor antagonists” (J Med Chem, 1995).

Tests used:
Canis familiaris [1] = assay: Duration of action to obtain >20% ex vivo collagen induced platelet aggregation was reported, after 10 mg/kg (post-ig) into dogs; duration of time >6, <24; format: functional, Canis lupus familiaris
How it was run: (§1)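 Ester prodrugs dosed orally by capsule to conscious beagle dogs (n = 2). Citrated cephalic-vein blood (2 mL) drawn before and at set times after dosing for 24 h or until back to baseline. PRP made by spinning at 260g for 6 min. Aggregation induced with equine tendon collagen (final 33 μg/mL) at 37 °C and followed for 3 min. Duration is the time with >20% inhibition versus predose control.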

Canis familiaris [2] = assay: Duration of action to obtain >20% ex vivo collagen induced platelet aggregation was reported, after 10 mg/kg (post-ig) into dogs.; format: functional, Canis lupus familiaris; how it was run: as §1
Canis familiaris [3] = assay: Duration of action to obtain >20% ex vivo collagen induced platelet aggregation was reported, after 5 mg/kg (post-ig) into dogs.; format: functional, Canis lupus familiaris; how it was run: as §1
[4] = Area under curve was determined by HPLC at a dosage of 2.27 mg/kg administered intravenously by bolus method in dog; format: ADME, organism-based, Canis lupus familiaris; design: dose 2.27 mg/kg, route intravenous; details: in vivo, iv
How it was run: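 Female dogs (7–12 kg, n = 3), fasted 18 h. Aqueous saline solution injected into a radial vein (0.5 mL/kg) over 2–3 min. Femoral vein blood (3.5 mL) taken at 0.25, 0.5, 1, 2, 3, 5, 8, 13 and 24 h, put on ice, centrifuged, plasma held at –20 °C. Acid level in plasma measured by HPLC; AUC by trapezoidal method extrapolated to infinity and back to zero.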

Canis familiaris [5] = assay: Duration of action to obtain >20% ex vivo collagen induced platelet aggregation was reported, after 20 mg/kg (post-ig) into dogs.; format: functional, Canis lupus familiaris; how it was run: as §1
Canis familiaris [6] = assay: Duration of action to obtain >20% ex vivo collagen induced platelet aggregation was reported, after 20 mg/kg (post-ig) into dogs; duration of time >6, <24; format: functional, Canis lupus familiaris; how it was run: as §1
Canis familiaris [7] = assay: Duration of action to obtain >20% ex vivo collagen induced platelet aggregation was reported, after […] 5 mg/kg orally (post-ig) into dogs.; format: functional, Canis lupus familiaris; details: route oral; how it was run: as §1
Canis familiaris [8] = assay: Duration of action to obtain >20% ex vivo collagen induced platelet aggregation was reported, after 20 mg/kg (post-ig) into dogs; duration of time >3, <6; format: functional, Canis lupus familiaris; how it was run: as §1
Canis familiaris [9] = assay: Duration of action to obtain >20% ex vivo collagen induced platelet aggregation was reported, after 20 mg/kg (post-ig) into dogs; Duration of time >6, < 24; format: functional, Canis lupus familiaris; how it was run: as §1
Canis familiaris [10] = assay: Area under curve of acid 2a was determined by HPLC at a dosage of 5.45 mg/kg administered intragastrically by capsule method in dog; format: ADME, organism-based, Canis lupus familiaris; design: dose 5.45 mg/kg, route intragastric; details: in vivo, po
How it was run: (§2)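 Six female dogs, 7–12 kg, three per group, fasted 18 h. Prodrug ester given intragastrically as aqueous solution (2 mL/kg) by gavage or in gelatin capsule. Blood (3.5 mL) drawn via femoral vein catheter at 0.5, 1, 1.5, 2, 3, 5, 8, 13, 24 and 48 h, kept on ice, centrifuged, plasma stored at –20 °C. Acid measured in plasma by HPLC; AUC by trapezoidal method, extrapolated to infinity and back to zero.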

Canis familiaris [11] = assay: Area under curve of acid 2a was determined by HPLC at a dosage of 54.5 mg/kg administered intragastrically by capsule method in dog; format: ADME, organism-based, Canis lupus familiaris; design: dose 54.5 mg/kg, route intragastric; details: in vivo, po; how it was run: as §2
Canis familiaris [12] = assay: Area under curve of acid 2a was determined by HPLC at a dosage of 5.45 mg/kg administered intragastrically by gavage method in dog; format: ADME, organism-based, Canis lupus familiaris; design: dose 5.45 mg/kg, route intragastric; details: in vivo, po; how it was run: as §2
[13] = Area under curve of acid 2a was determined by HPLC at a dosage of 54.5 mg/kg administered intragastrically by gavage method in dog; format: ADME, organism-based; design: dose 54.5 mg/kg, route intragastric; details: in vivo, po; how it was run: as §2

## CCOC(=O)CC(NC(=O)CCCCc1ccc(C(=N)N)cc1)c1ccccc1 (stereo not drawn)
Canis familiaris [1]
  Duration time: >6 h

## CCOC(=O)CC(NC(=O)CCC(=O)Nc1ccc(C(=N)N)cc1)c1cccnc1 (stereo not drawn)
Canis familiaris [2]
  Duration time: >24 h
Canis familiaris [3]
  Duration time: >6 h

## C#C[C@H](CC(=O)O)NC(=O)CCC(=O)Nc1ccc(C(=N)N)cc1
[4]
  AUC: 2490 ng·h/mL

## C=CC(CC(=O)OCC)NC(=O)CCC(=O)Nc1ccc(C(=N)N)cc1 (stereo not drawn)
Canis familiaris [5]
  Duration time: >24 h

## CCOC(=O)CC(C)NC(=O)CCC(=O)Nc1ccc(C(=N)N)cc1 (stereo not drawn)
Canis familiaris [5]
  Duration time: >30 h

## CCOC(=O)CC(NC(=O)CCC(=O)Nc1ccc(C(=N)N)cc1)c1ccc(OCC)nc1 (stereo not drawn)
Canis familiaris [3]
  Duration time: <6 h

## CCOC(=O)CC(C)NC(=O)CCCCc1ccc(C(=N)N)cc1 (stereo not drawn)
Canis familiaris [6]
  Duration time: >6 h

## CCOC(=O)CC(NC(=O)CCC(=O)Nc1ccc(C(=N)N)cc1)c1cnc2ccccc2c1 (stereo not drawn)
Canis familiaris [3]
  Duration time: <6 h

## CCOC(=O)CC(Cc1ccccc1)NC(=O)CCC(=O)Nc1ccc(C(=N)N)cc1 (stereo not drawn)
Canis familiaris [6]
  Duration time: >6 h

## CCOC(=O)CC(NC(=O)CCC(=O)Nc1ccc(C(=N)N)cc1)c1ccc2c(c1)OCO2 (stereo not drawn)
Canis familiaris [7]
  Duration time: >24 h

## CCOC(=O)CC(Cc1ccccc1)NC(=O)CCCCc1ccc(C(=N)N)cc1 (stereo not drawn)
Canis familiaris [8]
  Duration time: >3 h

## CCOC(=O)CC(NC(=O)CCC(=O)Nc1ccc(C(=N)N)cc1)c1ccccc1 (stereo not drawn)
Canis familiaris [9]
  Duration time: >6 h

## C#C[C@H](CC(=O)OCC)NC(=O)CCC(=O)Nc1ccc(C(=N)N)cc1 [XEMILOFIBAN]
Canis familiaris [2]
  Duration time: >24 h
Canis familiaris [10]
  AUC: 2660 ng·h/mL
Canis familiaris [11]
  AUC: 31200 ng·h/mL
Canis familiaris [12]
  AUC: 2730 ng·h/mL
[13]
  AUC: 31700 ng·h/mL
